ChEMBL document CHEMBL1147426, “Thiazoles and thiopyridines: novel series of high affinity h5HT(7) ligands” (Bioorg Med Chem Lett, 2004)

What was measured:
Format in all cases: cell-based
[1] = biological target: T1, 5-hydroxytryptamine receptor 1A (Homo sapiens, UniProt P08908); test: Binding affinity towards human 5-hydroxytryptamine 1A receptor by the displacement of [3H]5-HT radioligand from the cloned receptor expressed in HeLa cells
T1 sequence (P08908 whole entry): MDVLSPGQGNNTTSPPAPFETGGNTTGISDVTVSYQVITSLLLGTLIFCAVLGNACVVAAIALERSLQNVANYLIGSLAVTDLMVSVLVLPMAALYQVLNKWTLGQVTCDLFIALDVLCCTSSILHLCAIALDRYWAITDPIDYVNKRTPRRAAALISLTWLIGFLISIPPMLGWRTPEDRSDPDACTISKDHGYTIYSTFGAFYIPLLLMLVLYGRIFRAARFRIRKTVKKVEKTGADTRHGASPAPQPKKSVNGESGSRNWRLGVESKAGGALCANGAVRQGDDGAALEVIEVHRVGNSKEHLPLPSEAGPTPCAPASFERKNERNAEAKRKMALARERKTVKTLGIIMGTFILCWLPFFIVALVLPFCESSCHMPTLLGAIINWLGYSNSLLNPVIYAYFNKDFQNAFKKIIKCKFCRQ
Method in brief: (§1)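 Affinities are given as the geometric mean of 3–6 independent determinations; some values rest on only 2 determinations.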

[2] = biological target: 5-hydroxytryptamine receptor 2A (Homo sapiens, UniProt P28223); test: Binding affinity towards human 5-hydroxytryptamine 2A receptor by the displacement of [3H]ketanserin radioligand from the cloned receptor expressed in CHO cells; method in brief: as §1
[3] = biological target: 5-hydroxytryptamine receptor 7 (Homo sapiens, UniProt P34969); test: Binding affinity towards human 5-hydroxytryptamine 7 receptor by the displacement of [3H]-5-HT radioligand from the cloned receptor expressed in CHO cells
[4] = biological target: D(2) dopamine receptor (Homo sapiens, UniProt P14416); test: Binding affinity towards human dopamine receptor D2 by the displacement of [3H]spiperone radioligand from the cloned receptor expressed in CHO cells; method in brief: as §1
Chain of D(2) dopamine receptor (P14416 whole entry): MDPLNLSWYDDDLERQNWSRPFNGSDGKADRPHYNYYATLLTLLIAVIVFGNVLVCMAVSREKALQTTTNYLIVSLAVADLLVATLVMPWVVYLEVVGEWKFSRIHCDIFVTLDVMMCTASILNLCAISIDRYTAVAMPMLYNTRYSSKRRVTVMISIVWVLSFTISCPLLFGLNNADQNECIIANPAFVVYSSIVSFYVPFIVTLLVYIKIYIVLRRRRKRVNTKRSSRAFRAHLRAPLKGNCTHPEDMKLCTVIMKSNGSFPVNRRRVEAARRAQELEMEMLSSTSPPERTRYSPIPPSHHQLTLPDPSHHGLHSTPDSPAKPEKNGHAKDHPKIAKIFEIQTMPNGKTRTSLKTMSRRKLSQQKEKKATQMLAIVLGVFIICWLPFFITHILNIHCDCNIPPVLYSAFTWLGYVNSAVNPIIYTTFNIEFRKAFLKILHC

Chain of 5-hydroxytryptamine receptor 2A (P28223 whole entry): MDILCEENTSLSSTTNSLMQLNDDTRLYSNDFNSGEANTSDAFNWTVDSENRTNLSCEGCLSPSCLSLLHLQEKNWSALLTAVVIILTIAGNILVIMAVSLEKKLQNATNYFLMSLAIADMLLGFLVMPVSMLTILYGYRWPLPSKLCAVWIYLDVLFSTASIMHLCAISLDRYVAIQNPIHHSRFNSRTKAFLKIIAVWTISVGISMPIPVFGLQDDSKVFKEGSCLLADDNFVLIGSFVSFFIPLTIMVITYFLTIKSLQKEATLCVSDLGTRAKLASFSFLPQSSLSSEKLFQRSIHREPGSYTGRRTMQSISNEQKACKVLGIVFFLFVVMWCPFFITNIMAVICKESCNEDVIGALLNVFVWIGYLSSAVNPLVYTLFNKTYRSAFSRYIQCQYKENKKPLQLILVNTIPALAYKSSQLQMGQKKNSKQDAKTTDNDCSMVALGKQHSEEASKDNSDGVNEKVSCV
Chain of 5-hydroxytryptamine receptor 7 (P34969 whole entry): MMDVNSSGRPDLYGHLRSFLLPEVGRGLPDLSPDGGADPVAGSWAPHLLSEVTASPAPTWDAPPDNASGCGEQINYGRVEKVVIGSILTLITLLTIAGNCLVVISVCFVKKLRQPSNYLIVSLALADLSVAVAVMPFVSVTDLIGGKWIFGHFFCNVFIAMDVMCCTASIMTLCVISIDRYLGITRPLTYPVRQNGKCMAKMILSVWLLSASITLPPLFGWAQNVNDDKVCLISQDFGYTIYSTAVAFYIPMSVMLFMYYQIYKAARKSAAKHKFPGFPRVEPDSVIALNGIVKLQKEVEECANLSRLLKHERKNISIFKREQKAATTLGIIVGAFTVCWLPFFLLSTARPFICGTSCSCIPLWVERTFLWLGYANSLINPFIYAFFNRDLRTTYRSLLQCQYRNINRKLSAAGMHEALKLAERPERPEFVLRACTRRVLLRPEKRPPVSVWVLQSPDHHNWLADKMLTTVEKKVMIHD

Row | SMILES | Ki [1] [nM] | Ki [2] [nM] | Ki [3] [nM] | Ki [4] [nM]
1 | CN(C)CCSc1cccc(Br)n1 | 37 | 270 | 4.1 | 870
2 | CN(C)CCSc1nnc(-c2ccccc2)o1 |  |  | > 4000 | 
3 | CN(C)CCSc1cccc(C2CCCCC2)n1 | 8.7 | 230 | 0.7 | 1300
4 | CN(C)CCSc1cccc(C2(O)CCCCC2)n1 | 41 | 480 | 7.2 | > 1000
5 | CN(C)CCSc1n[nH]c(-c2ccccc2)n1 |  |  | 1200 | 
6 | Cc1sc(SCCN(C)C)nc1-c1ccccc1 |  |  | 170 | 
7 | CN(C)CCSc1nccs1 |  |  | 6800 | 
8 | CN(C)CCSc1nc(C(C)(C)C)cs1 | 2200 | 1200 | 22 | > 1000
9 | CN(C)CCSc1cccc(-c2ccccc2)n1 |  |  |  | 450
10 | CN(C)CCSc1nc2ccccc2s1 | 830 | 1000 | 84 | > 1000
11 | CN(C)CCSc1ccnc(-c2ccccc2)c1 | 1200 |  | 100 | 
12 | CN(C)CCSc1nc(-c2ccccc2)cs1 | 210 | 640 | 12 | > 1000
13 | CN(C)CCSc1nc(-c2ccncc2)cs1 | 90 | > 200 | 27 | 130
14 | CN(C)CCSc1ncc(-c2ccccc2)s1 |  |  | 3200 | 
